Test results published in ChEMBL document CHEMBL1141192 (J Med Chem, 2005).
Values after ≈ are worked out from the molar mass of the structure shown.

What was measured:
Rattus norvegicus [1] = experiment: Hyperalgesia in male SD rat administered 2 hrs after carrageenan injection, analgesia tested at 6 hrs; type: functional, Sprague-Dawley
Method in brief: (§1)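 Fasted male SD rats (94–118 g); compound suspended in 0.1% MC, given orally at 1, 3 and 10 mg/kg either 1 h before (prophylactic) or 2 h after (therapeutic) intraplantar carrageenan (1%, 100 μL/paw). Mechanical threshold read by Randall-Selitto analgesimeter at 3, 4, 5 and 6 h post-carrageenan.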

[2] = Time taken to achieve maximum concentration in dog at 3 mg/kg, po; type: ADME, organism-based, Canis lupus familiaris; design: dose 3 mg/kg, route oral; details: in vivo
Method in brief: (§2)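 Compound at 3 mg/kg in 0.1% MC given po or iv to rats or dogs; plasma sampled at 0.25, 0.5, 1, 2, 4, 8 and 24 h; drug levels measured by HPLC.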

[3] = Half life at early phase in rat at 3 mg/kg, po; type: ADME, organism-based; design: dose 3 mg/kg, route oral; details: in vivo; method in brief: as §2
Canis familiaris = experiment: Volume of distribution in dog at 3 mg/kg, po; type: ADME, organism-based, Canis lupus familiaris; design: dose 3 mg/kg, route oral; details: in vivo; method in brief: as §2
Rattus norvegicus [4] = experiment: Hyperalgesia in male SD rat administered 2 hrs after carrageenan injection, analgesia tested at 5 hrs; type: functional; details: Sprague-Dawley; method in brief: as §1
[5] = Clearance in rat at 3 mg/kg, po; type: ADME, organism-based; design: dose 3 mg/kg, route oral; details: in vivo; method in brief: as §2
Rattus norvegicus [6] = experiment: Hyperalgesia in male SD rat administered 2 hrs after carrageenan injection, analgesia tested at 4 hrs; type: functional; details: Sprague-Dawley; method in brief: as §1
[7] = Time taken to achieve maximum concentration in rat at 3 mg/kg, po; type: ADME, organism-based; design: dose 3 mg/kg, route oral; details: in vivo; method in brief: as §2
[8] = Solubility in water at pH 7.4
[9] = Half life in dog at 3 mg/kg, po; type: ADME, organism-based, Canis lupus familiaris; design: dose 3 mg/kg, route oral; details: in vivo; method in brief: as §2
Rattus norvegicus [10] = organism: Rattus norvegicus; experiment: Rotarod test in rat at 2 hrs; type: functional; details: Sprague-Dawley
Method in brief: (§3)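 Fasted male SD rats (94–104 g), n = 6 per dose group, given 10–300 mg/kg po in 0.1% MC after training on a 5 rpm rotorod; walking time recorded at 0, 0.5, 1, 2 and 5 h post-dose, 150 s cutoff.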

[11] = Maximum concentration in dog at 3 mg/kg, po; type: ADME, organism-based, Canis lupus familiaris; design: dose 3 mg/kg, route oral; details: in vivo; method in brief: as §2
Rattus norvegicus [12] = organism: Rattus norvegicus; experiment: Rotarod test in rat at 0.5 hrs; type: functional; details: Sprague-Dawley; method in brief: as §3
Callitrichinae = experiment: Bradykinin-induced licking in male marmoset monkey; type: functional, Callithrix jacchus
Method in brief: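 Male marmosets (293–359 g), 4–6 per group, individually housed; dosed po at 0.1, 1.0 and 10 mg/kg in 0.1% MC (vehicle control). 60 min post-dose, 100 μL of 1 mM bradykinin in saline injected i.pl. into foot pad. Response scored 0–3 every 15 s for 15 min from video; ataxia, sedation, emesis monitored. Alternate foot pads, 2-week intervals.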

[13] = AUC (0-24) in rat at 3 mg/kg, po; type: ADME, organism-based; design: time < 24 hr, dose 3 mg/kg, route oral; details: plasma
Rattus norvegicus [14] = organism: Rattus norvegicus; experiment: Inhibition of formalin induced paw pain in male SD rat; type: functional; details: Sprague-Dawley
Method in brief: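 Fasted male SD rats (4 weeks, 105–115 g), six per dose group; compound in 0.1% MC po at 0.3, 1, 3 and 10 mg/kg, 15 min before 50 μL of 2% formalin s.c. into right hindpaw plantar surface.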

[15] = Clearance in dog at 3 mg/kg, po; type: ADME, organism-based, Canis lupus familiaris; design: dose 3 mg/kg, route oral; details: in vivo; method in brief: as §2
Rattus norvegicus [16] = organism: Rattus norvegicus; experiment: Rotarod test in rat at 5 hrs; type: functional; details: Sprague-Dawley; method in brief: as §3
Rattus norvegicus [17] = experiment: Toxicity in rat liver administered at 75 umol/kg, iv; type: organism-based; details: in vivo
Method in brief: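 Three male rats given 75 μmol/kg total iv in 75:25 PEG-400/saline as two 40-min infusions 12 h apart; serum taken 24 h after first infusion for bilirubin, SGOT, SGPT, creatine, GGT, albumin, glucose, BUN and ALP.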

[18] = Oral bioavailability in rat at 3 mg/kg, po; type: ADME, organism-based; details: in vivo; method in brief: as §2
[19] = Metabolic stability by incubation with human liver microsomes; type: ADME, Microsome
[20] = Maximum concentration in rat at 3 mg/kg, po; type: ADME, organism-based; design: dose 3 mg/kg, route oral; details: in vivo; method in brief: as §2
Rattus norvegicus [21] = experiment: Volume of distribution in rat at 3 mg/kg, po; type: ADME, organism-based; design: dose 3 mg/kg, route oral; details: in vivo; method in brief: as §2
Rattus norvegicus [22] = experiment: Hyperalgesia in male SD rat administered 1 hr before carrageenan injection, analgesia tested at 5 hrs; type: functional, Sprague-Dawley; method in brief: as §1
[23] = Half life at late phase in rat at 3 mg/kg, po; type: ADME, organism-based; design: dose 3 mg/kg, route oral; details: in vivo; method in brief: as §2
Rattus norvegicus [24] = organism: Rattus norvegicus; experiment: Rotarod test in rat at 1 hr; type: functional; details: Sprague-Dawley; method in brief: as §3
Rattus norvegicus [25] = experiment: Hyperalgesia in male SD rat administered 1 hr before carrageenan injection, analgesia tested at 4 hrs; type: functional; details: Sprague-Dawley; method in brief: as §1
Rattus norvegicus [26] = experiment: Hyperalgesia in male SD rat administered 2 hrs after carrageenan injection, analgesia tested at 3 hrs; type: functional; details: Sprague-Dawley; method in brief: as §1
Rattus norvegicus [27] = experiment: Hyperalgesia in male SD rat administered 1 hr before carrageenan injection, analgesia tested at 3 hrs; type: functional; details: Sprague-Dawley; method in brief: as §1
[28] = AUC (0-24) in dog at 3 mg/kg, po; type: ADME, organism-based, Canis lupus familiaris; design: time < 24 hr, dose 3 mg/kg, route oral; details: plasma
Adenosine kinase = Adenosine kinase (Homo sapiens, UniProt P55263); experiment: Inhibitory activity against recombinant human adenosine kinase
Chain of Adenosine kinase (P55263 whole entry): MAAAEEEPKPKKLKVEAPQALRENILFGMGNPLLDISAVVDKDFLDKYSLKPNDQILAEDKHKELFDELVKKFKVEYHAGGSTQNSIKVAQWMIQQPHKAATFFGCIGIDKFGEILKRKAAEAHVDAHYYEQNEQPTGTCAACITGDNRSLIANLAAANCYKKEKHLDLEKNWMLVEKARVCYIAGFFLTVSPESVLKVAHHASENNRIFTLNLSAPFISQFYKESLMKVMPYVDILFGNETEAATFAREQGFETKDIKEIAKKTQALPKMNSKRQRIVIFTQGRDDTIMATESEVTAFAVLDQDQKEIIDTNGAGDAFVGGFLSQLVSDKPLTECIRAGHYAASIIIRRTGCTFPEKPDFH

Rattus norvegicus [29] = experiment: Inhibition of the licking and biting response at 20 mg/kg, po in rat by formalin paw antinociceptive assay; type: functional; details: Sprague-Dawley
Method in brief: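 Screening: fasted male SD rats (105–115 g), three per compound, 20 mg/kg po in 0.1% MC 15 min before 2% formalin (50 μL s.c., right hindpaw). Licking/biting scored 5 s per 30 s; percent inhibition reported for 2nd phase (15–30 min); positive control 5 mg/kg po each run.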

Tmax [2]: 0.3 h
half-life [3]: 0.3 h
Vdss (Canis familiaris): 6.3 L/kg
CL/F [5]: 56.7 mL/min/kg
Tmax [7]: 0.3 h
solubility [8]: 32 µg/mL (≈ 75.6 µM)
half-life [9]: 2 h
Cmax [11]: 518 ng/mL
AUC at 24 h [13]: 981 ng·h/mL
CL/F [15]: 35 mL/min/kg
bioavailability [18]: 128%
half-life [19]: 3.3 h
Cmax [20]: 660 ng/mL
Vdss (Rattus norvegicus [21]): 3.3 L/kg
half-life [23]: 5.2 h
AUC at 24 h [28]: 1490 ng·h/mL
IC50 (Adenosine kinase): 3 nM
SMILES: C[C@H]1O[C@@H](n2cc(-c3ccccc3)c3c(NCC(=O)NC4CC4)ncnc32)[C@H](O)[C@@H]1O
Inhibition (Rattus norvegicus [1]): <50%
ED50 (Rattus norvegicus [4]): 6.5 mg/kg
ED50 (Rattus norvegicus [6]): 4.1 mg/kg
ED50 (Rattus norvegicus [10]): 102 mg/kg
ED50 (Rattus norvegicus [12]): > 300 mg/kg
ED50 (Callitrichinae): 0.9 mg/kg
ED50 (Rattus norvegicus [14]): 2.5 mg/kg
ED50 (Rattus norvegicus [16]): 62 mg/kg
Activity (Rattus norvegicus [17]): Non-toxic
Inhibition (Rattus norvegicus [22]): <50%
ED50 (Rattus norvegicus [24]): > 300 mg/kg
ED50 (Rattus norvegicus [25]): 3.8 mg/kg
ED50 (Rattus norvegicus [26]): 1.6 mg/kg
ED50 (Rattus norvegicus [27]): 2.6 mg/kg
inhibition in vivo at 20 mg/kg (Rattus norvegicus [29]): 66%
